Results reported in ChEMBL document CHEMBL4190362, “Synthesis, biological evaluation and quantitative structure-active relationships of 1,3-thiazolidin-4-one derivatives. A promising chemical scaffold endowed with high antifungal potency and low cytotoxicity” (Eur J Med Chem, 2017).
Converted amounts (≈) assume the structure as drawn.

Assays:
Candida parapsilosis = test: Antifungal activity against Candida parapsilosis clinical isolates assessed as inhibition of microbial growth incubated for 24 hrs by broth microdilution method; type: functional; details: Lodderomyces parapsilosis
In short: (§1)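 Twenty-two clinical Candida isolates (8 C. albicans, 4 C. glabrata, 3 C. tropicalis, 3 C. krusei, 2 C. parapsilosis, 2 C. sake) were identified by colony morphology and biochemistry and subcultured at 35 °C for purity. Compounds were dissolved in DMSO and tested by broth microdilution in Sabouraud dextrose broth per NCCLS/CLSI/EUCAST guidance. Values are geometric mean MIC per species (µg/mL).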

Candida tropicalis = test: Antifungal activity against Candida tropicalis clinical isolates assessed as inhibition of microbial growth incubated for 24 hrs by broth microdilution method; type: functional; in short: as §1
Staphylococcus warneri = test: Antibacterial activity against Staphylococcus warneri assessed as inhibition of microbial growth incubated for 18 to 22 hrs by broth microdilution method; type: functional
In short: (§2)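 Broth microdilution in Mueller-Hinton II broth following NCCLS recommendations; compounds dissolved in DMSO.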

Proteus mirabilis = test: Antibacterial activity against Proteus mirabilis assessed as inhibition of microbial growth incubated for 18 to 22 hrs by broth microdilution method; type: functional; in short: as §2
Staphylococcus aureus = test: Antibacterial activity against Staphylococcus aureus assessed as inhibition of microbial growth incubated for 18 to 22 hrs by broth microdilution method; type: functional; in short: as §2
Enterobacter = test: Antibacterial activity against Enterobacter spp. assessed as inhibition of microbial growth incubated for 18 to 22 hrs by broth microdilution method; type: functional; in short: as §2
[1] = Selectivity index, ratio of CC50 for human Hep2 cells to MIC for Candida albicans clinical isolates; type: toxicity; details: HEp-2 cells, read-out: Selectivity Index
In short: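 Calculated as Hep2 CC50 (Trypan Blue exclusion, 24 h, 37 °C) divided by MIC against C. albicans.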

[2] = Cytotoxicity against human Hep2 cells assessed as reduction in cell viability incubated for 24 hrs by trypan blue dye exclusion assay; type: cell-based; details: HEp-2 cells
In short: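 Hep2 (human laryngeal epidermoid carcinoma) cells were exposed to five concentrations from 0.05 to 100 µg/mL for 24 h at 37 °C, and viability was scored by Trypan Blue exclusion as survival fraction. Controls were medium alone, DMSO-treated cells and 1 mM sodium nitroprusside. CC50 is the mean ± SD of at least three independent experiments.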

Nakaseomyces glabratus = test: Antifungal activity against Candida glabrata clinical isolates assessed as inhibition of microbial growth incubated for 24 hrs by broth microdilution method; type: functional; in short: as §1
Pichia kudriavzevii = test: Antifungal activity against Candida krusei clinical isolates assessed as inhibition of microbial growth incubated for 24 hrs by broth microdilution method; type: functional; in short: as §1
[3] = tested on: Streptococcus alpha-hemolyticus (Streptococcus sp.); test: Antibacterial activity against Streptococcus Streptococcus alpha hemolyticus assessed as inhibition of microbial growth incubated for 18 to 22 hrs by broth microdilution method
Enterococcus faecalis = test: Antibacterial activity against Streptococcus faecalis assessed as inhibition of microbial growth incubated for 18 to 22 hrs by broth microdilution method; type: functional; in short: as §2
Klebsiella oxytoca = test: Antibacterial activity against Klebsiella oxytoca assessed as inhibition of microbial growth incubated for 18 to 22 hrs by broth microdilution method; type: functional; in short: as §2
[Candida] sake = Antifungal activity against Candida sake clinical isolates assessed as inhibition of microbial growth incubated for 24 hrs by broth microdilution method; type: functional; details: Fermentozyma sake; in short: as §1
Candida albicans = test: Antifungal activity against Candida albicans clinical isolates assessed as inhibition of microbial growth incubated for 24 hrs by broth microdilution method; type: functional; in short: as §1
Escherichia coli = test: Antibacterial activity against Escherichia coli assessed as inhibition of microbial growth incubated for 18 to 22 hrs by broth microdilution method; type: functional; in short: as §2

Row | SMILES | MIC (Candida parapsilosis) [µg/mL] | MIC (Candida tropicalis) [µg/mL] | MIC (Staphylococcus warneri) [µg/mL] | MIC (Proteus mirabilis) [µg/mL] | MIC (Staphylococcus aureus) [µg/mL] | MIC (Enterobacter) [µg/mL] | selectivity ratio [1] | CC50 at 24 h [2] [µg/mL] | MIC (Nakaseomyces glabratus) [µg/mL] | MIC (Pichia kudriavzevii) [µg/mL] | MIC [3] [µg/mL] | MIC (Enterococcus faecalis) [µg/mL] | MIC (Klebsiella oxytoca) [µg/mL] | MIC ([Candida] sake) [µg/mL] | MIC (Candida albicans) [µg/mL] | MIC (Escherichia coli) [µg/mL]
1 | CC(C)=N/N=C1\NC(=O)CS1 | 2 | 2 | ≥ 256 | ≥ 256 | ≥ 256 | ≥ 256 | 34 | 68.4 (≈ 399 µM) | 2 | 2 | ≥ 256 | ≥ 256 | ≥ 256 | 2 | 2 | ≥ 256
2 | CCC/C(C)=N\N=C1/NC(=O)CS1 | 2 | 2 | ≥ 256 | ≥ 256 | ≥ 256 | ≥ 256 | 46.5 | 93.4 (≈ 469 µM) | 2 | 2 | ≥ 256 | ≥ 256 | ≥ 256 | 2 | 2 | ≥ 256
3 | CCC(CC)=N/N=C1\NC(=O)CS1 | 2 | 4 | ≥ 256 | ≥ 256 | ≥ 256 | ≥ 256 | 24.5 | 49.2 (≈ 247 µM) | 1 | 2 | ≥ 256 | ≥ 256 | ≥ 256 | 2 | 2 | ≥ 256
4 | CCCCC/C(C)=N\N=C1/NC(=O)CS1 | 8 | 4 | ≥ 256 | ≥ 256 | ≥ 256 | ≥ 256 | 35.5 | 71.8 (≈ 316 µM) | 2 | 8 | ≥ 256 | ≥ 256 | ≥ 256 | 8 | 2 | ≥ 256
5 | CCCC/C(CC)=N\N=C1/NC(=O)CS1 | 2 | 1 | ≥ 256 | ≥ 256 | ≥ 256 | ≥ 256 | 11.5 | 46.4 (≈ 204 µM) | 1 | 2 | ≥ 256 | ≥ 256 | ≥ 256 | 4 | 4 | ≥ 256
6 | CC1CCC/C1=N/N=C1\NC(=O)CS1 (configuration not stated) | 2 | 8 | ≥ 256 | ≥ 256 | ≥ 256 | ≥ 256 | 26 | 52.8 (≈ 250 µM) | 1 | 2 | ≥ 256 | ≥ 256 | ≥ 256 | 2 | 2 | ≥ 256
7 | CC1CC/C(=N/N=C2\NC(=O)CS2)C1 (configuration not stated) | 2 | 2 | ≥ 256 | ≥ 256 | ≥ 256 | ≥ 256 | 25 | 50.8 (≈ 240 µM) | 2 | 2 | ≥ 256 | ≥ 256 | ≥ 256 | 2 | 2 | ≥ 256
